Calls of active or inactive are those of the source. No cut-off for these calls is given here.
Assays:
[1] = molecular target: T1, ATP-dependent RNA helicase DDX3X (Homo sapiens, UniProt O00571); test: Inhibition of recombinant full length human His-tagged DDX3X expressed in Escherichia coli using dsRNA as substrate measured after 40 mins in presence of ATP by FRET assay
Target sequence in this assay (O00571 whole entry): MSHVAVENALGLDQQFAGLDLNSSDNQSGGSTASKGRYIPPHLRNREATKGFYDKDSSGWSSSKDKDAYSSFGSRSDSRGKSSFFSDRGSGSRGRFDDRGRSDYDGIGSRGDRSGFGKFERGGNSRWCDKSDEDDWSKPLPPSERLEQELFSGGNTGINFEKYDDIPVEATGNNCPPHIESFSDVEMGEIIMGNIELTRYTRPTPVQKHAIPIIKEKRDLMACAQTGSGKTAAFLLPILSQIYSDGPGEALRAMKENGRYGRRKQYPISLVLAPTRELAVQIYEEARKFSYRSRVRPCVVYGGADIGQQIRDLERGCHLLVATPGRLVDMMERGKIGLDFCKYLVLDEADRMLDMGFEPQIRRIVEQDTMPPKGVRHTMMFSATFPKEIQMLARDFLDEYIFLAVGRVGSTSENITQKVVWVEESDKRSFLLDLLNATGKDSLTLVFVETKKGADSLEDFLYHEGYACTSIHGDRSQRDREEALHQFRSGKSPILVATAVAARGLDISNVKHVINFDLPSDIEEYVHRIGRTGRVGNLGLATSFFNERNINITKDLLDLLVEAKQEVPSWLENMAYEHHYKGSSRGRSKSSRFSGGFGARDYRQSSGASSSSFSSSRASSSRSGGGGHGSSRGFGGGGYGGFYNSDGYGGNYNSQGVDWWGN

dengue virus type 2 [2] = test: Antiviral activity against Dengue virus serotype 2 New Guinea C infected at 50 TCID50 in human HuH7 cells assessed as inhibition of viral replication and 72 hrs later re-infected pre-seeded HuH7 cells with viral supernatant collected from previous infected and measured after 72 hrs by immunodetection assay; format: functional, organism-based; settings: Huh-7, 72 h
Summary of the method: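 Huh-7 cells infected with 50 TCID50 DENV-2 in presence of serial compound dilutions; after 72 h supernatants used to infect preseeded Huh-7 cells for a second infection cycle; replication read after further 72 h by immunoenzymatic assay with monoclonal antibody to conserved viral E antigen region. IC50 from at least two experiments, mean ± SD.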

[3] = Cytotoxicity against human HuH7 cells assessed as reduction in cell viability by measuring ATP level measured after 72 hrs by CellTiter-Glo luminescent assay; format: cell-based, Huh-7
Summary of the method: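 Huh-7 cells; viable cell number determined from cellular ATP content by CellTiter-Glo 2.0 luminescence; CC50 derived.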

in vitro = settings: human
[4] = molecular target: T1, ATP-dependent RNA helicase DDX3X; test: Induction of DDX3X recruitment in human HuH7 cells infected with 100 TCID50 of Dengue virus serotype 2 New Guinea C assessed as colocalization of DDX3X in perinuclear region at 20 uM measured at 6 to 24 hrs post-infection by Alexa fluor 488 dye based confocal microscopy; format: cell-based; settings: Huh-7
Summary of the method: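 Huh-7 cells infected with DENV-2 at 100 TCID50, treated with fluorescent inhibitor at 20 μM; fixed at 0, 6, 12 and 24 h p.i., permeabilized, immunostained for DDX3 or NS5 (Alexa Fluor 568 secondary) and examined by confocal microscopy for colocalization with the probe.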
Target sequence in this assay (O00571 2-662 limits assumed): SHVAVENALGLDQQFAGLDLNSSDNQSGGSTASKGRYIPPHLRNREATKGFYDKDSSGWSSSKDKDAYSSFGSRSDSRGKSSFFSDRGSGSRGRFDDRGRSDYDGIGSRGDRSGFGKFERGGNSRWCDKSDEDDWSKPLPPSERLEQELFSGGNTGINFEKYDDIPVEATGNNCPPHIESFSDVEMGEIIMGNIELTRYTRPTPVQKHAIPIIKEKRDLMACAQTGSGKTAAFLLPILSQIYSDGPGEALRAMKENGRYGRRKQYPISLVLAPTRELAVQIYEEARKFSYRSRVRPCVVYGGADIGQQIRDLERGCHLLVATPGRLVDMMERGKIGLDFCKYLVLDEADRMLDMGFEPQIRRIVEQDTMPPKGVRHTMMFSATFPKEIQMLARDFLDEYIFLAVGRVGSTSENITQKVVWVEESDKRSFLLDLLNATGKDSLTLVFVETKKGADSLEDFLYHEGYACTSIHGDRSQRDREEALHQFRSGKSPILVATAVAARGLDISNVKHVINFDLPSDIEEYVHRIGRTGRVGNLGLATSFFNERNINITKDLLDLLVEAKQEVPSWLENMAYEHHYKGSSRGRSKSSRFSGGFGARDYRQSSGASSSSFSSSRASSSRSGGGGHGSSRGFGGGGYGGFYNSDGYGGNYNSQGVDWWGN

dengue virus type 2 [5] = test: Antiviral activity against Dengue virus serotype 2 New Guinea C infected at 100 TCID50 in human HuH7 cells assessed as cytoplasmic localization of NS5 followed by movement to nucleus at 20 uM measured at 6 hrs post-infection by […]; format: functional, organism-based; settings: Huh-7
[6] = molecular target: T1, ATP-dependent RNA helicase DDX3X; test: Induction of DDX3X recruitment in human HuH7 cells infected with 100 TCID50 of Dengue virus serotype 2 New Guinea C assessed as increase in DDX3X expression in perinuclear region at 20 uM measured at 48 to 72 hrs post-infection by Alexa fluor 488 dye based confocal microscopy; format: cell-based; settings: Huh-7
Summary of the method: (§1)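 DENV-2-infected Huh-7 cells (100 TCID50) treated with fluorescent inhibitor at 20 μM; immunostained for DDX3X or NS5 and examined by confocal microscopy over time up to 72 h p.i.; viable cell number and NS5-positive cell number scored.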
Target sequence in this assay (O00571 2-662 limits assumed): as above

dengue virus type 2 [7] = test: Antiviral activity against Dengue virus serotype 2 New Guinea C infected at 100 TCID50 in human HuH7 cells assessed as increase in viable cells at 20 uM measured at 48 to 72 hrs post-infection by Alexa fluor 488 dye based confocal microscopy; format: functional, organism-based; settings: Huh-7; summary of the method: as §1
dengue virus type 2 [8] = test: Antiviral activity against Dengue virus serotype 2 New Guinea C infected at 100 TCID50 in human HuH7 cells assessed as reduction of NS5 positive cells at 20 uM measured at 48 to 72 hrs post-infection by Alexa fluor 488 dye based confocal microscopy; format: functional, organism-based; settings: Huh-7; summary of the method: as §1
dengue virus type 2 [9] = test: Antiviral activity against Dengue virus serotype 2 New Guinea C infected at 100 TCID50 in human HuH7 cells assessed as reduction in number of NS3 positive cells at 0.1 to 20 uM measured up to 24 hrs by Alexa fluor 488 dye based confocal microscopy; format: functional, organism-based; settings: Huh-7
dengue virus type 2 [10] = test: Antiviral activity against Dengue virus serotype 2 New Guinea C infected at 100 TCID50 in human HuH7 cells assessed as reduction in number of NS5 positive cells at 0.1 to 20 uM measured up to 24 hrs by Alexa fluor 488 dye based confocal microscopy; format: functional, organism-based; settings: Huh-7
dengue virus type 2 [11] = test: Antiviral activity against Dengue virus serotype 2 New Guinea C infected at 100 TCID50 in human HuH7 cells assessed as cytopathic effect by measuring increase in viable cells at 0.1 to 20 uM measured up to 24 hrs by Alexa fluor 488 based confocal microscopy; format: functional, organism-based; settings: Huh-7
dengue virus type 2 [12] = test: Antiviral activity against Dengue virus serotype 2 New Guinea C infected at 100 TCID50 in human HuH7 cells assessed as reduction in number of dsRNA positive cells at 0.1 to 20 uM measured up to 24 hrs by Alexa fluor 488 dye based confocal microscopy; format: functional, organism-based; settings: Huh-7

SMILES	IC50 [1] [µM]	IC50 (dengue virus type 2 [2]) [µM]	CC50 at 72 h [3] [µM]	selectivity ratio at 72 h (in vitro; HuH7 cells)	other results
COc1cc(-n2cc(CCC(C)C)nn2)ccc1NC(=O)Nc1ccccc1C(F)(F)F	1.05				
CCOCc1cn(-c2cccc(S(=O)(=O)Nc3cccc(C(=O)O)c3)c2)nn1		> 7	7		
CCCCc1cn(-c2ccc(NC(=O)Nc3ccccc3NS(C)(=O)=O)cc2)nn1	0.06	2.5	35	14	
CC(C)CCc1cn(-c2ccc(NC(=O)Nc3ccc(F)cc3)cc2)nn1	1.9				
COc1cc(NC(=O)Nc2ccccc2C(F)(F)F)ccc1-n1cc(CCC(C)C)nn1	0.3				
O=C(Nc1ccc(-n2cc(CF)nn2)cc1)Nc1ccccc1C(F)(F)F	2.2				
NC(=O)c1ncn([C@@H]2O[C@H](CO)[C@@H](O)[C@H]2O)n1 [RIBAVIRIN]		4	100		selectivity ratio at 72 h (in vitro): 25
CCCCc1cn(-c2cccc(S(=O)(=O)Nc3ccccc3C(F)(F)F)c2)nn1		6.1	18	3	
O=C1OC2(c3ccc(O)cc3Oc3cc(O)ccc32)c2cc(NC(=S)NCCOCc3cn(-c4cccc(S(=O)(=O)Nc5ccccc5C(F)(F)F)c4)nn3)ccc21		28.2	140		Activity [4]: Active; Activity (dengue virus type 2 [5]): Active; Activity [6]: Active; Activity (dengue virus type 2 [7]): Active; Activity (dengue virus type 2 [8]): Active
CCCCc1cn(-c2cccc(S(=O)(=O)Nc3cccc4cnccc34)c2)nn1	0.12	2.3	30		
CCCCc1cn(-c2cccc(S(=O)(=O)Nc3ccccc3OC)c2)nn1	0.18	6.3	79		
CCCC(C)C(F)c1cn(-c2ccc(NC(=O)Nc3ccccc3C(F)(F)F)cc2)nn1 (stereo not given)	1.05				
CC(=O)CCc1cn(-c2ccc(NC(=O)Nc3cccc(F)c3)cc2)nn1	2.4	0.3	20	64.7	
CCOCc1cn(-c2cccc(S(=O)(=O)Nc3ccccc3NS(C)(=O)=O)c2)nn1	0.08	8.3	87	10.5	
Cc1ccccc1NC(=O)Nc1ccc(-n2cc(CCC(C)C)nn2)cc1	0.17	1.4	170	121	
CC(C)CCc1cn(-c2ccc(NC(=O)Nc3ccccc3F)cc2)nn1		0.9	200	222	
CCCCc1cn(-c2cccc(S(=O)(=O)Nc3ccccc3O)c2)nn1	0.4	1.6	150		
CC(C)CCc1cn(-c2ccc(NC(=O)Nc3cccc(F)c3)cc2)nn1		2.5	200	80	
CCOCc1cn(-c2cccc(S(=O)(=O)Nc3ccccc3C(F)(F)F)c2)nn1		2.6	150		Activity (dengue virus type 2 [9]): Active; Activity (dengue virus type 2 [10]): Active; Activity (dengue virus type 2 [11]): Active; Activity (dengue virus type 2 [12]): Active
CCOCc1cn(-c2ccc(NC(=O)Nc3cccc(F)c3)cc2)nn1	21.2	> 145	145		
CCOCc1cn(-c2cccc(S(=O)(=O)Nc3cccc(C(=O)OCC)c3)c2)nn1	0.005	4.3	100	23.2	
CCOCc1cn(-c2cccc(S(=O)(=O)Nc3ccccc3N3CCOCC3)c2)nn1	0.06	5.3	100	18.9	
CCCCc1cn(-c2ccc(NC(=O)Nc3cccc(F)c3)cc2)nn1	0.6	10.5	200	19	
CC(C)OC(=O)[C@H](C)N[P@](=O)(OC[C@H]1O[C@@H](n2ccc(=O)[nH]c2=O)[C@](C)(F)[C@@H]1O)Oc1ccccc1 [SOFOSBUVIR]		3.8	200	52.6	
CCCCCCc1cn(-c2ccc(NC(=O)Nc3ccccc3C(F)(F)F)cc2)nn1	0.3	2.7	170	62.9	
CCCCc1cn(-c2ccc(NC(=O)Nc3ccccc3C)cc2)nn1		2.55			
